Variants at the floor of the assay were thinned out.
B1: tRNA (parent)
chain: GUUCCGUUGGCGUAAUGGUAACGCGUCUCCCUCCUAAGGAGAAGACUGCGGGUUCGAGUCCCGUACGGAACG

Variants of: B1
Test: yeast fitness relative to wild type (ratio to wild type); higher = fitter; tRNA-Arg(CCU), competitive growth, 37 C, YPD
Outline: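 Variants of the tRNA-Arg(CCU) gene, chemically synthesised with a 3% per-site mutation rate at 69 sites, were placed at the native genomic locus in Saccharomyces cerevisiae. The pooled strains were competed in YPD at 37°C for 24 hours in six parallel replicates. Gene amplicons from the start population and from each end population were read by 100-nucleotide paired-end sequencing. Darwinian fitness relative to wild type came from changes in genotype frequencies; genotypes needed ≥ 100 starting reads, and estimates < 0.5 were set to 0.5.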

Variant	yeast fitness
GUUCCGUUGGCGUAAUCGUAACGCGUCUCCCUCCUAAGGAGCAGACUGCGGGUUCGAGUCCCGUACGAAACG	≤ 0.5
GUUCCGUUGGCGUAAUAGAAACACGUCUCCUUCAUAAGGAGAAGACUCCGGGUUCGAGUCCUGUACGGAACG	≤ 0.5
GUUCCGUUGGCGUAAUCGUAACGCGUCUCCCUCCUGAGGAGAAGGCUGCGGGUUCGAGUCCCGUACGGAACG	0.505
GUUCCGUUGGCGUAAUCGUAACGCGUCUCCCUCCUAAGGAGAAGACUGCGGGUUCGAGUCCCGUACGGUACG	0.624
GUUCCGUUGGCGUAAUCGUAACGCGUCUCCCUCCUAAGGAGAAGACUGCGGGUUCGAGUCCCGUACGGCACG	0.658
GUUCCGUUGGCGUAAUCGUAAGGCGUCUCUCUCCUAAGGACAAGAUUGCGGGUUCGAGUCCCGUACGGAACG	0.708
GUUCCGUUGGCGUAAUAGUAACGCGUCUCCCUCCUAAGGAGAAGACUGCGGGUUCCACUCCCAUACGGAACG	≤ 0.5
GUUCCGUUGGCGUAAUCGUAAAGCGUCUCCGUCCUAAGGAGAAGACUGCGGGUUGGAGUCCCGUACGGAUCG	0.527
GUUCCGUUGGCGUAAUAGUAACGCGCCUCCCUCCUAAGGAGAAGACUGCGGGUUCGAGUCCCGUACGGAACG	0.784
GUUCCGUUGGCGUAAUCGUAACGCGUCUCCCUCCUAAGGAGCAGACUGCGGGUUUGAGUCCCGUACGGAACG	≤ 0.5
GUUCCGUUGGCGUAAUAGUAACGCGUCUCCCUCCUAAGGAGAAGACUGCGGGUUCGAGCCCCGUACGGAACG	0.62
GUUCCGUUGGCGUAAUCGUAACGCGUCUCCCUCCUAUGGAGUAGACUGGGAGUUCGAGUCUCGUACGGAACG	≤ 0.5
GUUCCGUUGGCGUAAUAGAAACGCGUCUCUCUCCUAAGGAGAAGACUGCGGGUUCGAGUCCCGUACAGAACG	≤ 0.5
GUUCCGUUGGCGUAAUAGCAACGCGUCUCCCUCCUAAGGAGAAGACUGCGGGUUCGAGUCCCGUACGGAACG	0.95
GUUCCGUUGGCGUAAUAGUAACGCGUCGCGCUCCUAAGGCGUAGACUGCGGGUUCGAGUCCCGUACGGAACG	≤ 0.5
GUUCCGUUGGCGUAAUCGUAACGCGUCUCCCUCCUAGGGCGAAGACUGCGGGUUCGAGUCCCGUACGGAACG	0.619
GUUCCGUUGGCGUAAUAGUAACGCGUCUCCCUCCUAAGGAGAAGACCGCGGGUUCGGGUCCCGUACGGUACG	≤ 0.5
GUUCCGUUGGCGUAAUCGUAAUGCGUCUCUCUCCUAUGGAGAAGACUGCGGGUUCGAGUCCCGUACGGAACG	≤ 0.5
GUUCCGUUGGCGUAAUCGUUACGCGUCUCCCUCCUAAGGAGAAGACUGCGGCUUCGAGUCCCGUACGGAACG	≤ 0.5

Variant	yeast fitness
GUUCCGUUGGCGUAAUCGUUACGCGUUUCCCUCCUAAGGAGAAGACUGCGGGCUCGAGUCCCGUACGGAACG	0.619
GUUCCGUUGGCGUAAUAGUAACGCGUCUCCCUCCUAAGGAGAAGACUGCGGGUACGAGUCCCGUACGGAACG	0.566
GUUCCGUUGGCGUAAUAGUAACGCGUCUCCCUCCUAAGGAGAAGACUGCGGGUUCGAAUCCCGUACGGAACG	0.794
GUUCCGUUGGCGUAAUCGUUACGCGUCUCCCUCCUAAGGAGUAGACUGCGGGUUCGAGUCCCGUACAGAACG	≤ 0.5
GUUCCGUUGGCGUAAUAGUAACGCGUCUCCCUCCUAAGGAGAAGACUGCGGGUCCGAGCCGCGUACGGAACG	≤ 0.5
GUUCCGUUGGCGUAAUCGUCACGCGUCUCCCUCAUAAGGAGAAGACAGCGGGUUCGUGUCCCGUACGGAACG	≤ 0.5
GUUCCGUUGGCGUAAUCGUCACGCGUCUCCCUCCUAAGGAGAAGACUGUGGAUUCGAGUCAGGUACGGAACG	≤ 0.5
GUUCCGUUGGCGUAAUCGUGACGCGUCUCCCUCCUAAGGAGAAGAAUGCGGGUUCGAGUUCCGUACGGAACG	≤ 0.5
GUUCCGUUGGCGUAAUCGUAAGGCGUCUCUCUCCUAAGGACAAGACUGCGGGUUCGAGUCCCGUACGGAACG	0.612
GUUCCGUUGGCGUAAUCGUAACGCGUCUCCCUCCUAAGGGAAAGACUGCGGGUUCCAGUCCCGUACGGAACG	≤ 0.5
GUUCCGUUGGCGUAAUCGUAACGCGUCUCCCUCCUAAGGAGAAGACUGCGGGUUCGAGUCCCGUACGGACCG	0.751
GUUCCGUUGGCGUAAUCGUAACGCGUCUCCCUCCUAAGGAGAAGACUGCGGGUUCGAGUCCCGUACGGAGCG	0.616
GUUCCGUUGGCGUAAUCGUAACGCGUCUCCCUCCUAAGGAGAAGACUGCGGGUUCGAGUCCCGUACGGAUCG	0.713
GUUCCGUUGGCGUAAUCGUAAUGCGUCUCCCUCCUAAGGAGAAGACUGGGGGUUCGAGUCCCGUACGGAACG	≤ 0.5
GUUCCGUUGGCGUAAUCGUAACGCGUCUCCCUCCUAAGGAGCAGACUGCGGGUUCGAGUCCCGUACGGAACG	0.618
GUUCCGUUGGCGUAAUAGUAACGCGGCUGCCUCCUAAGGAGAAGACUGCGGGUUCGAGUCCUGUACGGAGCG	≤ 0.5
GUUCCGUUGGCGUAAUAGUAACGCGUCUCCCGCCUAAGGAGAAGACUGCGGGUUCGAGUCCCGUACGGAACG	0.572
GUUCCGUUGGCGUAAUAGUAACGCGUCUCCCCCCUAAGGAGAAGACUGCGGGUUCGAGUCCCGUACGGAACG	0.704
